Assay results as given in EPA's CvTdb concentration-time database.

Columns and labels:
[1] = tested on: Rat; test: concentration in plasma after dosing; conditions: 2 min; dosed: alpha-Thujone; 25 mg/kg; oral; Male; Harlan Sprague Dawley
[2] = tested on: Rat; test: concentration in brain after dosing; conditions: 10 min; dosed: alpha-Thujone; 25 mg/kg; oral; Male; Harlan Sprague Dawley
[3] = tested on: Rat; test: concentration in plasma after dosing; conditions: 6 h; dosed: alpha-Thujone; 50 mg/kg; oral; Female; Harlan Sprague Dawley
[4] = tested on: Rat; test: concentration in plasma after dosing; conditions: 2.5 h; dosed: 76231-76-0; 3.0 mg/kg; iv; Female; F344
[5] = tested on: Rat; test: concentration in brain after dosing; conditions: 6 h; dosed: alpha-Thujone; 25 mg/kg; oral; Male; Harlan Sprague Dawley
[6] = tested on: Rat; test: concentration in plasma after dosing; conditions: 12 h; dosed: alpha-Thujone; 50 mg/kg; oral; Female; Harlan Sprague Dawley
[7] = tested on: Rat; test: concentration in brain after dosing; conditions: 3 h; dosed: alpha-Thujone; 25 mg/kg; oral; Male; Harlan Sprague Dawley
[8] = tested on: Rat; test: concentration in plasma after dosing; conditions: dosed: Pyridine, 5 mg/kg, oral, Male, F344
[9] = tested on: Rat; test: concentration in plasma after dosing; conditions: dosed: Methyleugenol, 37 mg/kg, iv, Female, F344
[10] = tested on: Rat; test: concentration in plasma after dosing; conditions: 1 h; dosed: Methyleugenol; 37 mg/kg; oral; Male; F344/N
[11] = tested on: Rat; test: concentration in plasma after dosing; conditions: 2 min; dosed: Methyleugenol; 37 mg/kg; iv; Female; F344
[12] = tested on: Rat; test: concentration in plasma after dosing; conditions: 6 h; dosed: Primidone; 130 mg/kg; oral; Female; F344
[13] = tested on: Rat; test: concentration in plasma after dosing; conditions: 0.25 h; dosed: Primidone; 30 mg/kg; oral; Male; F344
[14] = tested on: Rat; test: concentration in plasma after dosing; conditions: 1.5 h; dosed: Primidone; 30 mg/kg; oral; Female; F344
[15] = tested on: Rat; test: concentration in plasma after dosing; conditions: 0.25 h; dosed: Primidone; 80 mg/kg; oral; Female; Harlan Sprague-Dawley
[16] = tested on: Mouse; test: concentration in plasma after dosing; conditions: 2 h; dosed: 2-Hydroxy-4-methoxybenzophenone; 500 mg/kg; oral; Male; B6C3F1
[17] = tested on: Mouse; test: concentration in plasma after dosing; conditions: 2.5 min; dosed: 2-Hydroxy-4-methoxybenzophenone; 250 mg/kg; oral; Female; B6C3F1
[18] = tested on: Mouse; test: concentration in plasma after dosing; conditions: dosed: 2-Hydroxy-4-methoxybenzophenone, 100 mg/kg, oral, Male, B6C3F1
[19] = tested on: Mouse; test: concentration in plasma after dosing; conditions: dosed: 2-Hydroxy-4-methoxybenzophenone, 100 mg/kg, oral, Female, B6C3F1
[20] = tested on: Mouse; test: concentration in plasma after dosing; conditions: 0.25 h; dosed: 2-Hydroxy-4-methoxybenzophenone; 50 mg/kg; iv; Male; B6C3F1
[21] = tested on: Hamster; test: concentration in plasma after dosing; conditions: dosed: 2,4-Dichlorophenoxyacetic acid, 40 mg/kg, oral, Male, Syrian Golden
Summary of the method: (§1)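 Concentration-versus-time or amount-versus-time points were compiled from published in vivo toxicokinetic studies and from two structured collections. The studies were found by PubMed searching, classifier screening and manual review. Points were mostly digitised from plot screenshots with WebPlotDigitizer, otherwise copied from tables, and kept in the reported units. Dose, route, subject details and medium were curated by hand from each paper, and sampling and analytical methods follow each source and were often unreported.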

[22] = tested on: Hamster; test: concentration in plasma after dosing; conditions: dosed: 2,4-Dichlorophenoxyacetic acid, 40 mg/kg, oral, Male, Syrian Golden; remark: listed apart in the source
Summary of the method: as §1

[23] = tested on: Rat; test: concentration in plasma after dosing; conditions: dosed: 2,4-Dichlorophenoxyacetic acid, 7.0 mg/kg, oral, Male, Sprague-Dawley
[24] = tested on: Hamster; test: concentration in plasma after dosing; conditions: dosed: 2,4-Dichlorophenoxyacetic acid, 2.0 mg/kg, oral, Male, Syrian Golden
Summary of the method: as §1

[25] = tested on: Mouse; test: concentration in plasma after dosing; conditions: dosed: 2,4-Dichlorophenoxyacetic acid, 1.0 mg/kg, oral, Male, B6C3F1
[26] = tested on: Rat; test: concentration in kidney after dosing; conditions: 6 h; dosed: Perfluorohexane-1-sulphonic acid – potassium salt; 16 mg/kg; oral; Female; Harlan Sprague Dawley
[27] = tested on: Rat; test: concentration in plasma after dosing; conditions: dosed: Perfluorohexane-1-sulphonic acid – potassium salt, 4 mg/kg, oral, Male, F344
[28] = tested on: Rat; test: concentration in kidney after dosing; conditions: 24 h; dosed: Perfluorohexane-1-sulphonic acid – potassium salt; 16 mg/kg; oral; Female; Harlan Sprague Dawley

CC(C)[C@]12CC(=O)[C@H](C)[C@H]1C2 [alpha-Thujone]
Conditions | concentration in brain [ng/g] | concentration in plasma [ng/mL]
[1] | – | 17.8
[2] | 1080 | –
[3] | – | 192
[4] | – | 2.88
[5] | 84.6 | –
[6] | – | 18.3
[7] | 176 | –

c1ccncc1 [Pyridine]
[8]
Conditions | concentration in plasma [ng/mL]
1 h | 3160
8 h | 1170

C=CCc1ccc(OC)c(OC)c1 [Methyleugenol]
[9]
Conditions | concentration in plasma [ng/mL]
0.25 h | 9200
1.5 h | 738

Conditions | concentration in plasma [ng/mL]
[10] | 63.4
[11] | 47500

CCC1(c2ccccc2)C(=O)NCNC1=O [Primidone]
Conditions | concentration in plasma [ng/mL]
[12] | 58400
[13] | 7800
[14] | 20600
[15] | 12500

O=C(c1ccccc1)c1ccc(O)cc1O [2,4-Dihydroxybenzophenone]
Conditions | concentration in plasma [ng/mL]
[16] | 318
[17] | 53.1
[20] | 1940

concentration in plasma [ng/mL]
Conditions | 0.25 h | 2 h | 2.5 min | 3 h | 10 min
[18] | 352 | 173 | 64.5 | 105 | 161
[19] | 303 | 34.9 | 68 | 30.3 | 115

O=C(O)COc1ccc(Cl)cc1Cl [2,4-Dichlorophenoxyacetic acid]
concentration in plasma [ng/mL]
Conditions | [21] | [22] | [23] | [24] | [25]
0.25 h | 57000 | 70500 | 9530 | 6170 | 3930
0.5 h | 88000 | 36800 | 10100 | – | 3060
1 h | 40700 | 80100 | – | 492 | –
1.5 h | 16600 | 14000 | – | – | –
2 h | 12000 | 20500 | 13900 | 1870 | 1790
2.5 min | – | – | 4360 | 146 | –
3 h | – | – | 2020 | – | 990
4 h | 3730 | 2580 | 2030 | – | –
5 h | – | – | 3730 | – | –
5 min | 26600 | 102000 | – | 4920 | 3890
6 h | 1400 | – | 776 | – | 324
8 h | – | – | – | – | 161
10 h | 34300 | – | – | – | –
10 min | – | – | 8480 | 1970 | 4270

O=S(=O)([O-])C(F)(F)C(F)(F)C(F)(F)C(F)(F)C(F)(F)C(F)(F)F.[K+] [Perfluorohexane-1-sulphonic acid – potassium salt]
Conditions | concentration in kidney [ng/g]
[26] | 36500
[28] | 22700

[27]
Conditions | concentration in plasma [ng/mL]
1 h | 18800
12 h | 32300
864 h | 6150
